This is a sample that favours compounds with a hit; in the whole collection about 3.9% have one here.
CHO parental Ca – ATP-evoked calcium signal inhibitors, parental CHO, primary screen, counter-screen for OX1R antagonist project, cell-based, fluorescence, Fluo-8 calcium dye. parental CHO-K1, ATP-induced calcium, Fluo-8 fluorescence. inhibition, % at 5.6 µM. 330,000 tested, 0.63% active;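 active = inhibition above that plate's mean sample inhibition plus 3 SD, cut at about 26% in these data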
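Measured by: calcium-sensitive Fluo-8 fluorescence / Test system: CHO parental line / Controls: ATP-challenged DMSO wells low, unchallenged DMSO wells high / Measure: % inhibition / Compound: single nominal dose of 5.6 µM per compound / Replicates: single well per compound, no replicates / Reagent: ATP as calcium-mobilizing challenge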
TAAR1 ag – human TAAR1 agonists, primary screen, Fluo-8 calcium fluorescence, CHO RD-HGA16 cells. 360,000 tested, 0.99% active. activation, % at 3 µM. Trace amine-associated receptor 1 (Homo sapiens), Q96RJ0. AID 624467, 2012. vehicle wells 0%, saturating PEA agonist 100%;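 active = activation above the mean activation of all test compounds in the run plus 3 SD, cut at about 38% in these data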
Target sequence (Q96RJ0 whole entry, looked up): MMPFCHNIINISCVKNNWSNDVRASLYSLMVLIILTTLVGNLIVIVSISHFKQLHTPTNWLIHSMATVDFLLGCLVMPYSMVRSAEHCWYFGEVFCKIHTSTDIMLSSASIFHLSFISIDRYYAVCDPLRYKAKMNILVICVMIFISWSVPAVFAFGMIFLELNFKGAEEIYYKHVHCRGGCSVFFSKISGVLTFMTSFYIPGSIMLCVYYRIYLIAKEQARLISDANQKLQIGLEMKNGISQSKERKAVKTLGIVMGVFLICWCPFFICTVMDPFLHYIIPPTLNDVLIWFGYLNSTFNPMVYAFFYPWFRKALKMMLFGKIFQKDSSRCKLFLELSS
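test system = CHO RD-HGA16 cells carrying human TAAR1 plus Gα16 | schedule = 17-24 h seeding, 75 min 37 °C dye, 30 min RT | compound dosing = 3 µM single concentration | control set = DMSO and PEA EC100 | replicates = n 1 | signal = Fluo-8 fluorescence, 5 s baseline then 140 s kinetic read | measure = percent activation vs PEA EC100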
TAAR1 antag – human TAAR1 antagonists, primary screen, Fluo-8 calcium fluorescence, CHO RD-HGA16 cells. antagonist. inhibition, % at 3 µM. 360,000 tested, 1.5% active;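 active = inhibition above a per-plate cutoff, the mean inhibition of test compounds on that plate plus 3 SD, cut at about 49% in these data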
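Material: CHO RD-HGA16 cells bearing hTAAR1; compound dosing: one-point dosing, 3 µM nominal final; schedule: dye loading 75 min at 37 °C, then 30 min room temperature; measured by: calcium fluorescence with Fluo-8; control set: vehicle and agonist controls; replication: n of 1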
OX1R antag-1 – OX1R (HCRTR1) antagonists, primary screen, fluorescence, CHO/OX1R cells, Fluo-8 calcium, orexin A; Fluo-8 calcium fluorescence; inhibition, % at 5 µM; 330,000 tested, 0.43% active; Orexin/Hypocretin receptor type 1 (Homo sapiens), O43613;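 active = inhibition above its plate's threshold, mean inhibition of all tested compounds on the plate plus 3 SD, cut at about 37% in these data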
Target sequence (O43613 whole entry, looked up): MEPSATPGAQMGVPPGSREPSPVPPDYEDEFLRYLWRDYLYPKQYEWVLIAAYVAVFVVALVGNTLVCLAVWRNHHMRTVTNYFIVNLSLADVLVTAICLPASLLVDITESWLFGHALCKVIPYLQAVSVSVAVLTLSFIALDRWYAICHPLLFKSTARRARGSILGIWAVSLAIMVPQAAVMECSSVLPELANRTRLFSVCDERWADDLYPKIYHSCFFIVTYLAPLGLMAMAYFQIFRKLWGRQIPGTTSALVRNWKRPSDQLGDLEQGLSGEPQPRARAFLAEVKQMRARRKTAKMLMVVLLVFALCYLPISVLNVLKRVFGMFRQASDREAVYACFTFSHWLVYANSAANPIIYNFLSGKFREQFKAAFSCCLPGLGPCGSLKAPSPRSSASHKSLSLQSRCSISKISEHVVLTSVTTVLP
OX1R antag-2 – antagonists of human orexin 1 receptor (OX1R). inhibition, % at 6.6 µM. Orexin/Hypocretin receptor type 1 (Homo sapiens), O43613. 330,000 tested, 1.8% active. OX1R-expressing cells, FRET antagonist read-out. AID 485270, 2010; in the data active = inhibition mostly above about 38%, no sharp cut-off; inactive = mostly below about 40%
Each line names hits and unclear results; the compound was inactive in the other large screens; ! = not active in a repeat.

Cc1ccccc1-c1cc2nc(NCc3ccccc3F)n(C)c(=O)c2s1	none (no result: CHO parental Ca, OX1R antag-1, OX1R antag-2)
Cc1ccc([C@H]2C(C(=O)O)=CC[C@@H](c3ccc(C)cc3)N2S(=O)(=O)c2ccc(C)cc2)cc1	OX1R antag-2 41
COc1cc(CNC(=O)c2cc(-c3cc(F)ccc3OCC3CCCO3)n[nH]2)cc(OC)c1 (centres undefined)	TAAR1 antag 53 (no result: CHO parental Ca, OX1R antag-1, OX1R antag-2)
CC1=C(C(=O)N2CCCCCC2)CC(CC(=O)NC2CCCC2)C(=O)N1Cc1ccccc1 (centres undefined)	none (no result: CHO parental Ca, OX1R antag-1, OX1R antag-2)
COC(=O)c1ccccc1NC(=O)COc1ccccc1	OX1R antag-2 41
O=[N+]([O-])c1ccc(NCCN2CCOCC2)c([N+](=O)[O-])c1	none (no result: CHO parental Ca, OX1R antag-1, OX1R antag-2)
CN1CCN(c2ccc(NC(=O)c3cc4ccccc4o3)cc2)CC1	none
Cc1ccc(-n2c(-c3ccccc3)cc(/C=N/NC(=O)CC#N)c2-c2ccccc2)cc1	none
CCCNC(=O)C1(C)CCN(C(=O)c2ccc3snnc3c2)C1 (centres undefined)	none (no result: CHO parental Ca, OX1R antag-1, OX1R antag-2)
O=C(NCc1ccco1)c1ccc2c(c1)C(=O)c1ccccc1-2	OX1R antag-2 37
O=S1(=O)N[C@@H](Cc2ccccc2)COc2cccc(N3CCCCC3)c21	none (no result: CHO parental Ca, OX1R antag-1, OX1R antag-2)
O=C(Nc1ccc(N2CCN(C(=O)c3ccccc3)CC2)cc1)c1ccc(Br)o1	none
CCN=C1NC(CCc2ccccc2)C(C(=O)OC)=C(C)N1Cc1ccccc1C(F)(F)F (centres undefined)	none (no result: CHO parental Ca, OX1R antag-1, OX1R antag-2)
COc1ccc2cc3[n+](cc2c1OC)CCc1cc2c(cc1-3)OCO2	OX1R antag-2 55.0!
CCOC(=O)N1CCN(C(=O)c2cc(COc3ccc4ncccc4c3)on2)CC1	CHO parental Ca 28.5
COc1cccc(/C=N/NC(=O)CSCC(=O)Nc2ccccc2)c1O	OX1R antag-2 59.0
O=C1NC(=S)S/C1=C/c1ccc(N2CCOCC2)o1	none (no result: TAAR1 ag, TAAR1 antag)
CCCCCCN1CCN(C2CN(Cc3ccc(F)cc3)S(=O)(=O)C2)CC1 (centres undefined)	none (no result: CHO parental Ca, OX1R antag-1, OX1R antag-2)
COc1ccc(N)c2c1C(=O)c1ccccc1C2=O	OX1R antag-2 70.2
CC(C)CN(C(=O)COC(=O)c1ccc([N+](=O)[O-])o1)C1CCS(=O)(=O)C1 (centres undefined)	OX1R antag-2 75
Clc1ccc2c(c1)-c1nnc(Br)n1-c1ccccc1S2	OX1R antag-2 60.4
Cc1ccc(OCC(=O)Nc2cccc(S(=O)(=O)N3CCCCC3)c2)c([N+](=O)[O-])n1	none
CCc1ccc(N/C(SCc2ccccc2C)=C(/C#N)C(=O)NCc2ccco2)cc1	TAAR1 antag 51
CCN=C1SC(C(=O)Nc2cccc(C)c2)CC(=O)N1CC (centres undefined)	TAAR1 antag 63
COc1ccccc1NC(=O)Cn1nnc(-c2ccccc2NS(=O)(=O)c2ccccc2)n1	TAAR1 antag 56.6
CCC(O)C1CCN(C(=O)c2cc(COc3ccc4ncccc4c3)on2)CC1 (centres undefined)	CHO parental Ca 31.4
N#CC1=C(c2ccccc2)/C(=C/c2ccccc2)OC1=O	TAAR1 antag 58
CCCCCCC[C@@H](C/C=C/CCC(=O)O)OC	none
Cc1ccccc1CCNC(=O)Cn1ccc2cc(S(=O)(=O)N3CCCC3)ccc21	OX1R antag-2 46.0
CCOC(=O)c1c(NC(=O)C2CCCN(S(=O)(=O)c3ccccc3)C2)sc2c1CCCC2 (centres undefined)	none
COCCNC(=O)C1(C)CCCN(C(=O)COc2ccccc2)C1 (centres undefined)	none (no result: CHO parental Ca, OX1R antag-1, OX1R antag-2)
CC(C)(C)c1ccc(OCC(=O)N(c2ccccn2)C2CCCCC2)cc1	CHO parental Ca 51.7
CCOC(=O)C1CCN(C(=O)COC(=O)c2ccc([N+](=O)[O-])o2)CC1	OX1R antag-2 33
COc1ccc2nc(C)cc(N/N=C/c3cccc(OC)c3O)c2c1	none
Cc1ccc(NS(=O)(=O)c2ccc(NC(=O)c3cccc(NC(=O)C(C)C)c3)cc2)cc1	CHO parental Ca 67, TAAR1 antag 53, OX1R antag-1 82
O=C(c1cc(COc2ccc3ncccc3c2)on1)N1CCC(O)CC1	none
C=C(C)c1nc(Oc2ccccc2)nc(Oc2ccccc2)n1	none (no result: CHO parental Ca, OX1R antag-1, OX1R antag-2)
C=CCn1c(C)cc(C2=NNC(=NCc3ccccc3)SC2)c1C	none
Cc1cc(N2CCN(C(=O)OC(C)(C)C)C[C@H]2C)ccc1N1CCS(=O)(=O)CC1	none (no result: CHO parental Ca, OX1R antag-1, OX1R antag-2)
Cc1ccc(C(O)c2ncc(-c3ccccc3C(F)(F)F)[nH]2)cc1F (centres undefined)	none (no result: CHO parental Ca, OX1R antag-1, OX1R antag-2)
O=C1NC[C@@H](CCCCN2CCN(CCc3ccc(O)cc3)C(=O)C2=O)N(CCc2ccc(O)cc2)C1=O	none (no result: CHO parental Ca, OX1R antag-1, OX1R antag-2)
COc1ccc(NC(=O)C2CCCN2S(=O)(=O)c2ccc3c(c2)C(C)(C)C(=O)N3C)cc1 (centres undefined)	none (no result: CHO parental Ca, OX1R antag-1, OX1R antag-2)
COc1ccc(CCNc2ccc(N3C(=O)CC(C)C3=O)cc2[N+](=O)[O-])cc1OC (centres undefined)	CHO parental Ca 54.5, TAAR1 antag 49.7
CCOc1ccc(N(C)c2ccc(/C=C3/SC(=S)NC3=O)cc2)cc1	CHO parental Ca 26.4, TAAR1 antag 59.1, OX1R antag-1 33.1
COc1ccccc1NS(=O)(=O)c1cccc(C(=O)NCC(c2cccs2)N2CCOCC2)c1 (centres undefined)	none
Cc1cc2c(nc1C)CCCN2S(=O)(=O)c1ccc(C(F)(F)F)cc1	none (no result: CHO parental Ca, OX1R antag-1, OX1R antag-2)
CCCCN(CC)CCCNC(=O)C1CCN(c2ncnc3c2sc2cccc(F)c23)CC1	OX1R antag-2 62.3
Cc1cccc(NS(=O)(=O)c2nnc(NC(=O)c3ccc(C)c(C)c3)s2)c1	OX1R antag-2 52
COc1cc(/C=C2\SC(=S)N(NS(=O)(=O)c3ccccc3)C2=O)ccc1O	CHO parental Ca 44
CNc1ccccc1C(C)(C)c1cc(-c2cccc([N+](=O)[O-])c2)no1	none
CCCCN1C(=O)N(CCc2ccc(F)cc2)S(=O)(=O)c2cc(C(F)(F)F)ccc21	none
COc1ccc(CCNC(=O)C(=O)NCC2CCCN2S(=O)(=O)c2ccccc2)cc1OC (centres undefined)	TAAR1 antag 49
CCn1c2ccccc2c2cc(NC(=O)CSc3nnc(-c4ccc(OC)c(OC)c4)n3N)ccc21	OX1R antag-2 74
Oc1ccc(-c2cnc3c(Nc4cccc(OC(F)(F)C(F)F)c4)nccn23)cc1	none (no result: CHO parental Ca, OX1R antag-1, OX1R antag-2)
O=C(Nc1ccc(F)cc1F)N1CCCN(c2ccc(C(F)(F)F)cn2)CC1	none
CN(C)c1ccc(CC(=O)N2CCCCC2c2cc(C(=O)Nc3cccc4c3CCCC4)no2)cc1 (centres undefined)	none (no result: CHO parental Ca, OX1R antag-1, OX1R antag-2)
C=CCNc1ncnc2c1ncn2[C@H]1CN(Cc2cccc3ccccc23)C[C@@H](CO)O1	none (no result: CHO parental Ca, OX1R antag-1, OX1R antag-2)

Compound activity: PubChem, The Scripps Research Institute Molecular Screening Center
